Experimental findings from ChEMBL document CHEMBL1127578, “Phospholipase C inhibitors: a new class of cytotoxic agents” (J Med Chem, 1994) are described below.

The structures appear in SMILES notation. Converted amounts (≈) assume the structure as drawn.

Series [1] is described as follows: Inhibitory activity against phospholipase C isolated from human melanoma. The method, boiled down:
(§1)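 PI-specific PLC partially purified from RPMI 7272 human melanoma xenografts in nude mice (Q-Sepharose then heparin-Sepharose, 0.35 M NaCl eluate), 20–30 μg protein. Enzyme preincubated with compound 5 min at 37 °C in 25 mM imidazole pH 7.2, 100 mM KCl, 1 mM CaCl2, 0.8 mg/mL deoxycholate. Reaction started with 1 mM phosphatidylinositol, run 15 min at 37 °C, stopped with EDTA.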

Series [2] can be described thus: pKa value was determined. The format is physicochemical.
The nature of series [3]: Inhibitory activity against phospholipase C isolated from human melanoma; IN-Inactive. The gist of the method: as §1

One may read the IC50 as the concentration that inhibits the measured activity by half. Lower therefore signals greater potency in that assay. Consider `CCCCCCCCCCCCOc1ccc2oc(=O)c([N+](=O)[O-])cc2c1`, for which, in series [1], the IC50 came to 68.6 µg/mL (≈ 183 µM).

As usually defined, the pKa is the pH at which an ionisable group is half protonated. Take `O=[N+]([O-])C1=Cc2ccccc2OC1Nc1ccccc1[N+](=O)[O-]` (stereo unspecified): the IC50 in series [1] was found to be 6 µg/mL (≈ 19.2 µM). Moreover, the pKa in series [2] is -0.26.

As to `O=[N+]([O-])C1=Cc2ccccc2OC1N1CCOCC1` (stereo unspecified), the IC50 in series [1] stood at 5 µg/mL (≈ 19.1 µM). Moreover, the pKa in series [2] was determined as 8.33.

`CCCCCCCOc1ccc2oc(=O)c([N+](=O)[O-])cc2c1`: in series [3], the 50% inhibitory concentration (IC50) entry was “Not Active”. Consider `C=CCCCCCCCCC(=O)Oc1ccc2oc(=O)c([N+](=O)[O-])cc2c1`, for which the IC50 in series [1] was 3.2 µg/mL (≈ 8.57 µM).

Consider `CCCCCCCCCCOc1ccc2oc(=O)c([N+](=O)[O-])cc2c1`, for which the IC50 entry in series [3] is on record as “Not Active”. `O=[N+]([O-])C1=Cc2ccccc2OC1Nc1cccc([N+](=O)[O-])c1` (stereo unspecified) displayed an IC50 in series [1] of 7.5 µg/mL (≈ 23.9 µM). Besides, the pKa in series [2] was determined as 2.47. Turning to `CCCCCCCCCCCCCCCC(=O)Oc1ccc2oc(=O)c([N+](=O)[O-])cc2c1`, the IC50 in series [1] worked out at 28.5 µg/mL (≈ 64 µM). In series [1], `COc1ccccc1NC1Oc2ccccc2C=C1[N+](=O)[O-]` (stereo unspecified) registered an IC50 of 4.5 µg/mL (≈ 15.1 µM). The same compound yielded a pKa in series [2] of 2.52.

As for `C=CCCCCCCCCOc1ccc2oc(=O)c([N+](=O)[O-])cc2c1`, in series [1], the IC50 was determined as 45.1 µg/mL (≈ 131 µM).

For the compound `COc1cccc(NC2Oc3ccccc3C=C2[N+](=O)[O-])c1` (stereo unspecified), the IC50 in series [1] was 6.6 µg/mL (≈ 22.1 µM). The pKa in series [2] stood at 4.2.

Compound `CCCCOc1ccc2oc(=O)c([N+](=O)[O-])cc2c1` had an IC50 in series [1] of 33.9 µg/mL (≈ 129 µM). On to `CC(=O)Oc1ccc2cc([N+](=O)[O-])c(=O)oc2c1`, for which the IC50 entry in series [3] is “Not Active”.

As to `O=c1oc2ccccc2cc1[N+](=O)[O-]`, the IC50 in series [1] was determined as 16.1 µg/mL (≈ 84.2 µM).

On to `O=c1oc2cc(O)ccc2cc1[N+](=O)[O-]`, for which the IC50 result in series [3] is “Not Active”. In series [1], `O=c1oc2ccc(O)cc2cc1[N+](=O)[O-]` yielded a concentration for half-maximal inhibition (IC50) of 10.9 µg/mL (≈ 52.6 µM). In turn, `O=c1oc2ccc(OCCCCCCCCO)cc2cc1[N+](=O)[O-]` showed an IC50 in series [1] of 9.6 µg/mL (≈ 28.6 µM). `COc1ccc(NC2Oc3ccccc3C=C2[N+](=O)[O-])cc1` (stereo unspecified) gave an IC50 in series [1] of 12.9 µg/mL (≈ 43.2 µM). This compound yielded a pKa in series [2] of 5.31. In the case of `O=[N+]([O-])C1=Cc2ccccc2OC1Nc1ccccc1` (stereo unspecified), in series [1], the IC50 came to 11.7 µg/mL (≈ 43.6 µM). In series [2], this compound gave a pKa of 4.4.

For the compound `CCCCCCCCCCCCCCCC(=O)Oc1cccc2cc([N+](=O)[O-])c(=O)oc12`, in series [1], the IC50 came out at 47 µg/mL (≈ 105 µM). For the compound `O=[N+]([O-])C1=Cc2ccccc2OC1n1cccn1` (stereo unspecified), in series [1], the IC50 turned out to be 21 µg/mL (≈ 86.3 µM). Besides, the pKa in series [2] turned out to be 2.48. Take `CCCCCCCCCCCCCCCC(=O)Oc1ccc2cc([N+](=O)[O-])c(=O)oc2c1`: the IC50 result in series [3] was “Not Active”.

On to `CCCCCCCC(=O)Oc1ccc2oc(=O)c([N+](=O)[O-])cc2c1`, for which, in series [1], the IC50 stood at 4.3 µg/mL (≈ 12.9 µM). `O=[N+]([O-])C1=Cc2ccccc2OC1Nc1ccc([N+](=O)[O-])cc1` (stereo unspecified) registered an IC50 in series [1] of 14.4 µg/mL (≈ 46 µM). The compound also registered a pKa in series [2] of 1. For `COc1ccc2oc(=O)c([N+](=O)[O-])cc2c1`, the IC50 in series [1] is 31 µg/mL (≈ 140 µM). For the compound `CC(C)Oc1ccc2oc(=O)c([N+](=O)[O-])cc2c1`, the IC50 in series [1] was determined as 23.5 µg/mL (≈ 94.3 µM).

On to `CCCCCCOc1ccc2oc(=O)c([N+](=O)[O-])cc2c1`, for which the IC50 entry in series [3] is “Not Active”. Take `O=c1oc2c(O)cccc2cc1[N+](=O)[O-]`: the IC50 in series [1] was 24.8 µg/mL (≈ 120 µM). The compound `CC(=O)Oc1cccc2cc([N+](=O)[O-])c(=O)oc12` displayed a concentration for half-maximal inhibition (IC50) in series [1] of 36 µg/mL (≈ 144 µM).

Consider `CCCCCCCC(=O)Oc1ccc2cc([N+](=O)[O-])c(=O)oc2c1`, for which the IC50 entry in series [3] was “Not Active”. Turning to `CCCCCCCC(=O)Oc1cccc2cc([N+](=O)[O-])c(=O)oc12`, the IC50 in series [1] is 17 µg/mL (≈ 51 µM). Still for that read-out and setting: under `CC(=O)Oc1ccc2oc(=O)c([N+](=O)[O-])cc2c1` stands 16 µg/mL (≈ 64.2 µM).
